This is an account of results in ChEMBL document CHEMBL4339255, “Dimeric Pyranonaphthoquinone Glycosides with Anti-HIV and Cytotoxic Activities from a Soil-Derived Streptomyces” (J Nat Prod, 2019).

The nature of data set [1]: Therapeutic index, ratio of CC50 for toxicity in C8166 cells to EC50 for antiviral activity against HIV1 3B infected in human C8166 cells. The format is cell-based. Conditions: read-out: Ratio CC50/EC50.
Data set [2] has as its system Human immunodeficiency virus 1. In words: Antiviral activity against HIV1 3B infected in human C8166 cells assessed as inhibition of syncytial cell formation incubated for 72 hrs. The data set is classed as functional, organism-based. The conditions noted are these: Human immunodeficiency virus 1, 3B, C8166, 72 h.
Data set [3] is described as follows: Toxicity in human C8166 cells assessed as reduction in cell viability incubated for 72 hrs by MTT assay. The format is cell-based.
The subject of data set [4] is MCF7. Nature of the data set: Cytotoxicity in human MCF7 cells assessed as reduction in cell viability incubated for 72 hrs by MTS assay. The data set is classed as functional, cell-based. The conditions noted are these: MCF7, 72 h. Summed up:
(§1)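 Cells plated at 5 × 10^3 per well, left 24 h, then given a range of sample concentrations from DMSO solutions, in triplicate; DMSO-only negative controls, paclitaxel and cisplatin positive controls. After 72 h exposure, MTS added for 2 h at 37 °C, absorbance read at 492 nm, IC50 by the Reed and Muench method.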

Data set [5] has as its system HL-60. Nature of the data set: Cytotoxicity in human HL60 cells assessed as reduction in cell viability incubated for 72 hrs by MTS assay. The format is functional, cell-based. Conditions: HL-60, 72 h. The method, boiled down:
as §1

`COC(=O)C[C@H]1C[C@@]2(S[C@@]34C[C@H](CCO[C@H]5O[C@@H](C(=O)O)[C@H](O)[C@@H](O)[C@@H]5O)O[C@@H](C)[C@@]3(O)C(=O)c3c(O)cccc3C4=O)C(=O)c3cccc(O)c3C(=O)[C@]2(O)[C@H](C)O1`: the selectivity ratio in data set [1] turned out to be 5.9. Besides, the EC50 in data set [2] was 9.6 µM. Also, the CC50 at 72 h in data set [3] was determined as 56.4 µM.
The like results for `COC(=O)C[C@H]1C[C@@]2(S[C@@]34C[C@H](CC(=O)O[C@H]5O[C@@H](C(=O)O)[C@H](O)[C@@H](O)[C@@H]5O)O[C@@H](C)[C@@]3(O)C(=O)c3c(O)cccc3C4=O)C(=O)c3cccc(O)c3C(=O)[C@]2(O)[C@H](C)O1` were, in that order, 5.4, 9.6 µM and 52 µM.
For the compound `CC(=O)O[C@H]1C(=O)[C@@]2(C)[C@H]([C@H](OC(=O)c3ccccc3)[C@]3(O)C[C@H](OC(=O)[C@H](O)[C@@H](NC(=O)c4ccccc4)c4ccccc4)C(C)=C1C3(C)C)[C@]1(OC(C)=O)CO[C@@H]1C[C@@H]2O` [PACLITAXEL], the IC50 in data set [4] and in data set [5] was < 0.008 µM in each case.
On to `COC(=O)C[C@H]1C[C@@]2(S[C@@]34C[C@H](CC(=O)O[C@H]5O[C@@H](C(=O)OC)[C@H](O)[C@@H](O)[C@@H]5O)O[C@@H](C)[C@@]3(O)C(=O)c3c(O)cccc3C4=O)C(=O)c3cccc(O)c3C(=O)[C@]2(O)[C@H](C)O1`, for which the IC50 in data set [4] turned out to be 3.4 µM; in data set [5] it was 16.1 µM.
Turning to `COC(=O)C[C@H]1C[C@@]2(S[C@@]34C[C@H](CC(=O)O[C@H]5OC(C(=O)O)=C[C@@H](O)[C@@H]5O)O[C@@H](C)[C@@]3(O)C(=O)c3c(O)cccc3C4=O)C(=O)c3cccc(O)c3C(=O)[C@]2(O)[C@H](C)O1`, the selectivity ratio in data set [1] is 22.5. Also, the IC50 worked out at 1.4 µM in data set [4] and 9.9 µM in data set [5]. The EC50 in data set [2] was determined as 2.8 µM. The CC50 at 72 h in data set [3] is 63.7 µM.
For `Nc1ccn([C@@H]2CS[C@H](CO)O2)c(=O)n1` [LAMIVUDINE], the selectivity ratio in data set [1] was > 2910. For the same compound, the EC50 in data set [2] came out at 0.3 µM. Besides, the CC50 at 72 h in data set [3] is > 1000 µM.
`COC(=O)C[C@H]1C[C@@]2(S[C@@]34C[C@H](CCO[C@H]5O[C@@H](C(=O)OC)[C@H](O)[C@@H](O)[C@@H]5O)O[C@@H](C)[C@@]3(O)C(=O)c3c(O)cccc3C4=O)C(=O)c3cccc(O)c3C(=O)[C@]2(O)[C@H](C)O1`: the selectivity ratio in data set [1] was determined as 4.2. In addition, the values for the IC50 in data set [4] and in data set [5] were 3.4 µM and 14.9 µM, respectively. In data set [2], the EC50 was 8.6 µM. Further, in data set [3], the CC50 at 72 h was 36.4 µM.
Consider `COC(=O)C[C@H]1C[C@@]2(S[C@@]34C[C@H](CC(=O)OC)O[C@@H](C)[C@@]3(O)C(=O)c3c(O[C@H]5O[C@@H](C(=O)O)[C@H](O)[C@@H](O)[C@@H]5O)cccc3C4=O)C(=O)c3cccc(O)c3C(=O)[C@]2(O)[C@H](C)O1`, for which, in data set [1], the selectivity ratio was > 2.2. Moreover, in data set [2], the EC50 was 44.7 µM. The CC50 at 72 h in data set [3] is > 100 µM.
